Assay results published in ChEMBL document CHEMBL4145645, “Bioactive Phenolic Components from the Twigs of Atalantia buxifolia” (J Nat Prod, 2018).

Experiments:
MDA-MB-231 = assay: Cytotoxicity against human MDA-MB-231 cells by MTT assay; assay type: functional, cell-based
HepG2 = assay: Cytotoxicity against human HepG2 cells by MTT assay; assay type: functional, cell-based
A549 = assay: Cytotoxicity against human A549 cells by MTT assay; assay type: functional, cell-based
Neutrophil [1] = assay: Antiinflammatory activity in human neutrophils assessed as inhibition of fMLP/CB-induced superoxide anion generation preincubated for 5 mins followed by cytochalasin B/fMLP addition for 3 mins by superoxide dismutase inhibitable reduction of ferricytochrome c based assay; assay type: functional, cell-based
Outline: (§1)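 Human neutrophils stimulated with fMLF. For the superoxide read-out, cells were equilibrated in ferricytochrome c at 0.6 mg/mL. Other steps for superoxide generation and elastase release followed an earlier published protocol. Values are means ± SEM, n = 3 or 4.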

Neutrophil [2] = assay: Antiinflammatory activity in human neutrophils assessed as inhibition of fMLP/CB-induced elastase release preincubated for 5 mins followed by fMLP/CB stimulation and measured for 10 mins using MeO-Suc-Ala-Ala-Pro-Val-p-nitroanilide as substrate; assay type: functional, cell-based; outline: as §1
[3] = Selectivity index, ratio of CC50 for human HuH7 cells to EC50 for DENV2 infected in human HuH7 cells; assay type: toxicity, cell-based; details: read-out: Ratio CC50/EC50
dengue virus type 2 = assay: Antiviral activity against DENV2 infected in human HuH7 cells; assay type: functional, organism-based; details: Huh-7
[4] = Homo sapiens, MDA-MB-231, read-out: IC50

SMILES	IC50 (MDA-MB-231; [4]) [µg/mL]	IC50 (HepG2)	IC50 (A549)	IC50 (Neutrophil [1]) [µM]	IC50 (Neutrophil [2]) [µM]	selectivity ratio [3]	EC50 (dengue virus type 2) [µM]	IC50 (MDA-MB-231; mda-mb-231)
COC(=O)/C=C/c1ccc(O)c(OC)c1	> 20	> 20 µg/mL	> 20 µg/mL					
COc1cccc2c(=O)c3c(O)cc4c(c3n(C)c12)C=CC(C)(C)O4	> 20	> 20 µg/mL	> 20 µg/mL					
CO/N=C/C(=O)c1ccc(O)cc1	> 20	> 20 µg/mL	> 20 µg/mL	4.8	> 10			
C/C(=C\COc1ccc2ccc(=O)oc2c1)C/C=C/C(C)(C)OO	> 20	> 20 µg/mL	> 20 µg/mL					
C=C(C)C(O)CC/C(C)=C/COc1ccc2ccc(=O)oc2c1 (configuration not stated)	> 20	> 20 µg/mL	> 20 µg/mL					
CO/N=C/C(=O)c1ccc(O/C=C/[C@H](C)C(=O)OC)cc1	> 20	> 20 µg/mL	> 20 µg/mL					
CC(C)=CCc1c(O)c(CC=C(C)C)c2c(c1O)c(=O)c1cccc(O)c1n2C	> 20	> 20 µg/mL	> 20 µg/mL					
C/C(=C\COc1ccc2ccc(=O)oc2c1)C/C=C/C(C)(C)O	> 20	> 20 µg/mL	> 20 µg/mL					
CC1(C)CC[C@]2(C)CC[C@H]3[C@]4(C)CC[C@H]5C(C)(C)C(=O)CC[C@]5(C)[C@H]4CC[C@@]3(C)[C@@H]2C1	> 20	> 20 µg/mL	> 20 µg/mL					
COC(=O)/C(C)=C/COc1ccc(C(=O)OC)cc1	> 20	> 20 µg/mL	> 20 µg/mL					
COC1=CC(=O)c2cc(C)ccc2C1=O	> 20	> 20 µg/mL	> 20 µg/mL					
C=C(C)C(CC/C(C)=C/COc1ccc2ccc(=O)oc2c1)OO (configuration not stated)	> 20	> 20 µg/mL	> 20 µg/mL					
CO/N=C/C(=O)c1ccc(OC/C=C(\C)C(=O)OC)cc1	> 20	> 20 µg/mL	> 20 µg/mL					
CC(C)=CCOc1ccc(C(=O)/C=N/O)cc1	> 20	> 20 µg/mL	> 20 µg/mL					
CC(C)=CCc1c2c(c3c(c1O)c(=O)c1ccccc1n3C)C=CC(C)(C)O2	> 20	> 20 µg/mL	> 20 µg/mL					
CC(C)=CCc1c2c(c3c(c1O)c(=O)c1cccc(O)c1n3C)C=CC(C)(C)O2	> 20	> 20 µg/mL	> 20 µg/mL	> 10	3.7	6.3	5.3	

SMILES	IC50 (MDA-MB-231; [4]) [µg/mL]	IC50 (HepG2)	IC50 (A549)	IC50 (Neutrophil [1]) [µM]	IC50 (Neutrophil [2]) [µM]	selectivity ratio [3]	EC50 (dengue virus type 2) [µM]	IC50 (MDA-MB-231; mda-mb-231)
COc1cc2c(c3[nH]c4ccccc4c(=O)c13)C=CC(C)(C)O2	> 20	> 20 µg/mL	> 20 µg/mL					
C=CC(C)(C)c1cc2ccc(O)cc2oc1=O	> 20	> 20 µg/mL	> 20 µg/mL					
CC1(C)C=Cc2c(cc(O)c3c(=O)cc(-c4ccc(O)cc4)oc23)O1 [ATALANTOFLAVONE]	> 20	> 20 µg/mL	> 20 µg/mL					
CC(C)=CCc1c2c(c3[nH]c4c(O)cccc4c(=O)c3c1O)C=CC(C)(C)O2 [ATALAPHYLLININE]		6.5 µM	7.8 µM					Not Active
CC1(C)C=Cc2c(cc(O)c3c(=O)c4cccc(O)c4[nH]c23)O1 [ATOLAPHYLLIDINE]		7.3 µM	7.8 µM					Not Active
COc1c2ccoc2cc2oc(=O)ccc12 [BERGAPTEN]	> 20	> 20 µg/mL	> 20 µg/mL					
COc1cccc2c1C(=O)c1c(O)c3c(c(O)c1C2=O)C[C@@](O)(C(=O)CO)C[C@@H]3O[C@H]1C[C@H](N)[C@H](O)[C@H](C)O1 [DOXORUBICIN]			0.6 µM					
COc1cc(O)c2c(=O)c3cccc(O)c3n(C)c2c1CC=C(C)C [GLYCOCITRINE I]	> 20	> 20 µg/mL	> 20 µg/mL					
CC(C)=CCOc1c2ccoc2cc2oc(=O)ccc12 [ISOIMPERATORIN]	> 20	> 20 µg/mL	> 20 µg/mL	2.6	> 10			
O=c1cc(N2CCOCC2)oc2c(-c3ccccc3)cccc12 [LY-294002]				2.1	5.1			
COC(=O)c1cccc(O)c1OC [METHYL 3-HYDROXY-2-METHOXYBENZOATE]	> 20	> 20 µg/mL	> 20 µg/mL					
COC(=O)c1ccc(O)cc1 [METHYLPARABEN]	> 20	> 20 µg/mL	> 20 µg/mL					
CC(C)=CCOc1c2occc2cc2ccc(=O)oc12 [PENTOSALEN]	> 20	> 20 µg/mL	> 20 µg/mL	0.2	> 10			
CC1(C)C=Cc2c(ccc3ccc(=O)oc23)O1 [SESALIN]	> 20	> 20 µg/mL	> 20 µg/mL	4.7	> 10			
CC(C)=CCc1c2c(c3[nH]c4ccccc4c(=O)c3c1O)C=CC(C)(C)O2 [SEVERIFOLINE]	> 20	> 20 µg/mL	> 20 µg/mL					
